≈ marks a conversion by molar mass, not a printed value. Calls of active or inactive are those of the source. The rule behind the calls is not given here.
Experiments:
Staphylococcus aureus [1] = experiment: Antibacterial activity against Staphylococcus aureus at 25 ug/ml incubated for 24 hrs by agar well diffusion method; type: functional; conditions: read-out: DIZ
Summary of the method: (§1)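 Bacteria grown in nutrient broth at 37 °C for 24 h, then subcultured at room temperature. Compounds dissolved in DMSO at 5 mg mL⁻¹ and 5–20 µL added to 6 mm wells, giving 25, 50, 75, 100 µg per well. Gentamicin was the positive control and DMSO the negative control. Plates held at 37 °C for 24 h, then inhibition zone diameter (mm) measured. Values are means of three determinations.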

Staphylococcus aureus [2] = experiment: Antibacterial activity against Staphylococcus aureus at 50 ug/ml incubated for 24 hrs by agar well diffusion method; type: functional; conditions: read-out: DIZ; summary of the method: as §1
Staphylococcus aureus [3] = experiment: Antibacterial activity against Staphylococcus aureus at 75 ug/ml incubated for 24 hrs by agar well diffusion method; type: functional; conditions: read-out: DIZ; summary of the method: as §1
Staphylococcus aureus [4] = experiment: Antibacterial activity against Staphylococcus aureus at 100 ug/ml incubated for 24 hrs by agar well diffusion method; type: functional; conditions: read-out: DIZ; summary of the method: as §1
Bacillus subtilis [5] = experiment: Antibacterial activity against Bacillus subtilis at 25 ug/ml incubated for 24 hrs by agar well diffusion method; type: functional; conditions: for zone of inhibition at 25 µg/mL: read-out: DIZ; summary of the method: as §1
Bacillus subtilis [6] = experiment: Antibacterial activity against Bacillus subtilis at 50 ug/ml incubated for 24 hrs by agar well diffusion method; type: functional; conditions: for zone of inhibition at 50 µg/mL: read-out: DIZ; summary of the method: as §1
Bacillus subtilis [7] = experiment: Antibacterial activity against Bacillus subtilis at 75 ug/ml incubated for 24 hrs by agar well diffusion method; type: functional; conditions: read-out: DIZ; summary of the method: as §1
Bacillus subtilis [8] = experiment: Antibacterial activity against Bacillus subtilis at 100 ug/ml incubated for 24 hrs by agar well diffusion method; type: functional; conditions: read-out: DIZ; summary of the method: as §1
Escherichia coli [9] = experiment: Antibacterial activity against Escherichia coli at 25 ug/ml incubated for 24 hrs by agar well diffusion method; type: functional; conditions: read-out: DIZ; summary of the method: as §1
Escherichia coli [10] = experiment: Antibacterial activity against Escherichia coli at 50 ug/ml incubated for 24 hrs by agar well diffusion method; type: functional; conditions: read-out: DIZ; summary of the method: as §1
Escherichia coli [11] = experiment: Antibacterial activity against Escherichia coli at 75 ug/ml incubated for 24 hrs by agar well diffusion method; type: functional; conditions: read-out: DIZ; summary of the method: as §1
Escherichia coli [12] = experiment: Antibacterial activity against Escherichia coli at 100 ug/ml incubated for 24 hrs by agar well diffusion method; type: functional; conditions: read-out: DIZ; summary of the method: as §1
Klebsiella pneumoniae [13] = experiment: Antibacterial activity against Klebsiella pneumoniae at 25 ug/ml incubated for 24 hrs by agar well diffusion method; type: functional; conditions: read-out: DIZ; summary of the method: as §1
Klebsiella pneumoniae [14] = experiment: Antibacterial activity against Klebsiella pneumoniae at 50 ug/ml incubated for 24 hrs by agar well diffusion method; type: functional; conditions: read-out: DIZ; summary of the method: as §1
Klebsiella pneumoniae [15] = experiment: Antibacterial activity against Klebsiella pneumoniae at 75 ug/ml incubated for 24 hrs by agar well diffusion method; type: functional; conditions: read-out: DIZ; summary of the method: as §1
Klebsiella pneumoniae [16] = experiment: Antibacterial activity against Klebsiella pneumoniae at 100 ug/ml incubated for 24 hrs by agar well diffusion method; type: functional; conditions: read-out: DIZ; summary of the method: as §1
Aspergillus niger [17] = experiment: Antifungal activity against Aspergillus niger at 25 ug/ml incubated for 48 hrs by agar well diffusion method; type: functional; conditions: for zone of inhibition at 25 µg/mL: read-out: DIZ
Summary of the method: (§2)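 Compounds dissolved in DMSO at 5 mg mL⁻¹ and 5–20 µL added to 6 mm wells, giving 25, 50, 75, 100 µg per well. Bavistin was the positive control and DMSO the negative control. Plates incubated at 28 °C for 48 h, then inhibition zone diameter (mm) measured. Values are means of three determinations.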

Aspergillus niger [18] = experiment: Antifungal activity against Aspergillus niger at 50 ug/ml incubated for 48 hrs by agar well diffusion method; type: functional; conditions: for zone of inhibition at 50 µg/mL: read-out: DIZ; summary of the method: as §2
Aspergillus niger [19] = experiment: Antifungal activity against Aspergillus niger at 75 ug/ml incubated for 48 hrs by agar well diffusion method; type: functional; conditions: read-out: DIZ; summary of the method: as §2
Aspergillus niger [20] = experiment: Antifungal activity against Aspergillus niger at 100 ug/ml incubated for 48 hrs by agar well diffusion method; type: functional; conditions: read-out: DIZ; summary of the method: as §2
Candida albicans [21] = experiment: Antifungal activity against Candida albicans at 25 ug/ml incubated for 48 hrs by agar well diffusion method; type: functional; conditions: read-out: DIZ; summary of the method: as §2
Candida albicans [22] = experiment: Antifungal activity against Candida albicans at 50 ug/ml incubated for 48 hrs by agar well diffusion method; type: functional; conditions: read-out: DIZ; summary of the method: as §2
Candida albicans [23] = experiment: Antifungal activity against Candida albicans at 75 ug/ml incubated for 48 hrs by agar well diffusion method; type: functional; conditions: read-out: DIZ; summary of the method: as §2
Candida albicans [24] = experiment: Antifungal activity against Candida albicans at 100 ug/ml incubated for 48 hrs by agar well diffusion method; type: functional; conditions: read-out: DIZ; summary of the method: as §2
Fusarium oxysporum [25] = experiment: Antifungal activity against Fusarium oxysporum at 25 ug/ml incubated for 48 hrs by agar well diffusion method; type: functional; conditions: read-out: DIZ; summary of the method: as §2
Fusarium oxysporum [26] = experiment: Antifungal activity against Fusarium oxysporum at 50 ug/ml incubated for 48 hrs by agar well diffusion method; type: functional; conditions: read-out: DIZ; summary of the method: as §2
Fusarium oxysporum [27] = experiment: Antifungal activity against Fusarium oxysporum at 75 ug/ml incubated for 48 hrs by agar well diffusion method; type: functional; conditions: read-out: DIZ; summary of the method: as §2
Fusarium oxysporum [28] = experiment: Antifungal activity against Fusarium oxysporum at 100 ug/ml incubated for 48 hrs by agar well diffusion method; type: functional; conditions: read-out: DIZ; summary of the method: as §2
Erythrocyte = experiment: Anti-inflammatory activity in human RBC assessed as inhibition of hypotonic solution-induced hemolysis after 10 mins by spectrophotometric method; type: functional, cell-based
Summary of the method: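 Human blood (heparinized) washed with 0.9% saline, packed cells made into a 40% v/v stock in isotonic phosphate buffer (154 mM NaCl, 10 mM sodium phosphate, pH 7.4). Stock RBC mixed with hypotonic buffer (50 mM NaCl, 10 mM phosphate, pH 7.4) plus sample at 20–100 µg mL⁻¹.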

SMILES	zone of inhibition at 25 µg/mL (Staphylococcus aureus [1]) [mm]	zone of inhibition at 50 µg/mL (Staphylococcus aureus [2]) [mm]	zone of inhibition at 75 µg/mL (Staphylococcus aureus [3]) [mm]	zone of inhibition at 100 µg/mL (Staphylococcus aureus [4]) [mm]	zone of inhibition at 75 µg/mL (Bacillus subtilis [7]) [mm]	zone of inhibition at 100 µg/mL (Bacillus subtilis [8]) [mm]	zone of inhibition at 25 µg/mL (Klebsiella pneumoniae [13]) [mm]	zone of inhibition at 50 µg/mL (Klebsiella pneumoniae [14]) [mm]	zone of inhibition at 75 µg/mL (Klebsiella pneumoniae [15]) [mm]	zone of inhibition at 100 µg/mL (Klebsiella pneumoniae [16]) [mm]	zone of inhibition at 75 µg/mL (Aspergillus niger [19]) [mm]	zone of inhibition at 100 µg/mL (Aspergillus niger [20]) [mm]	zone of inhibition at 25 µg/mL (Candida albicans [21]) [mm]	zone of inhibition at 50 µg/mL (Candida albicans [22]) [mm]	zone of inhibition at 75 µg/mL (Candida albicans [23]) [mm]	zone of inhibition at 100 µg/mL (Candida albicans [24]) [mm]	zone of inhibition at 25 µg/mL (Fusarium oxysporum [25]) [mm]	zone of inhibition at 50 µg/mL (Fusarium oxysporum [26]) [mm]	zone of inhibition at 75 µg/mL (Fusarium oxysporum [27]) [mm]	zone of inhibition at 100 µg/mL (Fusarium oxysporum [28]) [mm]	other results
CC(C)[C@H](NC(=O)OC(C)(C)C)C(=O)Oc1ccc2c(=O)c3ccccc3oc2c1	10	13	17	22	19	22	5	11	19	24	16	20	10	13	15	21	9	14	20	23	zone of inhibition at 25 µg/mL (Bacillus subtilis [5]): 7 mm; zone of inhibition at 50 µg/mL (Bacillus subtilis [6]): 13 mm; zone of inhibition at 25 µg/mL (Escherichia coli [9]): 8 mm; zone of inhibition at 50 µg/mL (Escherichia coli [10]): 13 mm; zone of inhibition at 75 µg/mL (Escherichia coli [11]): 18 mm; zone of inhibition at 100 µg/mL (Escherichia coli [12]): 20 mm; zone of inhibition at 25 µg/mL (Aspergillus niger [17]): 7 mm; zone of inhibition at 50 µg/mL (Aspergillus niger [18]): 13 mm; IC50 (Erythrocyte): 76 µg/mL (≈ 185 µM)
CC(C)(C)OC(=O)NCC(=O)Oc1ccc2c(=O)c3ccccc3oc2c1	7	12	16	22	16	20	16	12	17	23	12	15	7	10	14	16	4	9	13	15	zone of inhibition at 25 µg/mL (Bacillus subtilis [5]): 6 mm; zone of inhibition at 50 µg/mL (Bacillus subtilis [6]): 12 mm; zone of inhibition at 25 µg/mL (Escherichia coli [9]): 7 mm; zone of inhibition at 50 µg/mL (Escherichia coli [10]): 3 mm; zone of inhibition at 75 µg/mL (Escherichia coli [11]): 16 mm; zone of inhibition at 100 µg/mL (Escherichia coli [12]): 21 mm; zone of inhibition at 25 µg/mL (Aspergillus niger [17]): 5 mm; zone of inhibition at 50 µg/mL (Aspergillus niger [18]): 9 mm; IC50 (Erythrocyte): 66 µg/mL (≈ 179 µM)
CSCC[C@H](NC(=O)OC(C)(C)C)C(=O)Oc1ccc2c(=O)c3ccccc3oc2c1	15	17	22	27	24	29	16	22	26	31	18	22	11	16	19	21	8	14	17	23	zone of inhibition at 25 µg/mL (Bacillus subtilis [5]): 13 mm; zone of inhibition at 50 µg/mL (Bacillus subtilis [6]): 18 mm; zone of inhibition at 25 µg/mL (Escherichia coli [9]): 16 mm; zone of inhibition at 50 µg/mL (Escherichia coli [10]): 19 mm; zone of inhibition at 75 µg/mL (Escherichia coli [11]): 25 mm; zone of inhibition at 100 µg/mL (Escherichia coli [12]): 30 mm; zone of inhibition at 25 µg/mL (Aspergillus niger [17]): 12 mm; zone of inhibition at 50 µg/mL (Aspergillus niger [18]): 15 mm; IC50 (Erythrocyte): 36 µg/mL (≈ 81.2 µM)
N[C@@H](Cc1c[nH]c2ccccc12)C(=O)O [TRYPTOPHAN]	6	9	13	19	12	15	6	10	13	17	11	14	5	9	13	16	4	7	9	11	zone of inhibition at 25 µg/mL (Bacillus subtilis [5]): 4 mm; zone of inhibition at 50 µg/mL (Bacillus subtilis [6]): 8 mm; zone of inhibition at 25 µg/mL (Escherichia coli [9]): 6 mm; zone of inhibition at 50 µg/mL (Escherichia coli [10]): 9 mm; zone of inhibition at 75 µg/mL (Escherichia coli [11]): 14 mm; zone of inhibition at 100 µg/mL (Escherichia coli [12]): 17 mm; zone of inhibition at 25 µg/mL (Aspergillus niger [17]): 4 mm; zone of inhibition at 50 µg/mL (Aspergillus niger [18]): 7 mm
N[C@@H](Cc1ccc(O)cc1)C(=O)O [TYROSINE]	4	8	12	17	9	12	4	7	11	15	7	11	4	8	13	15	3	7	12	14	diameter of the inhibition zone (DIZ) (Bacillus subtilis [5]): inactive; diameter of the inhibition zone (DIZ) (Bacillus subtilis [6]): inactive; diameter of the inhibition zone (DIZ) (Aspergillus niger [17]): inactive; diameter of the inhibition zone (DIZ) (Aspergillus niger [18]): inactive
